# Screening data as filed in PubChem BioAssay.
# CHOP UPR activ – activators of apoptotic arm of unfolded protein response (CHOP) | CHO-CHOP luciferase reporter, UPR activation, luminescence; percent of tunicamycin response over DMSO baseline | activation, % at 10 µM | hit rate 0.34% among 330,000 | AID 449763;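 active means at 10 µM dose, activation of 40% or more, normalized to positive control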;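 further: 100% = tunicamycin at 10 µg/mL and 0% = DMSO alone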
#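 Material: CHO-CHOP cells, stable luciferase reporter of PERK-eIF2a-CHOP signalling; quantity: 500 reporter cells seeded per well; buffer or medium: F12 medium containing 10% fetal bovine serum; compound: one dose, 10 µM in 0.5% DMSO; incubation: 6 h compound treatment, 37 °C; measured by: Steady-Glo luciferase luminescence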
# CHOP inhibitor – CHOP inhibition in unfolded protein response; CHO-K1 CHOP-promoter luciferase, tunicamycin-induced, 15-18 h; inhibition, % at 10 µM; hit rate 3.8% among 220,000; AID 2732;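 active means compounds that reduced the stress-induced luciferase reporter signal by more than about 70% of percent inhibition, limit read from the data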;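 further: 0% = tunicamycin plus vehicle and 100% = wells without tunicamycin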
# Dynein cargo inh – blocks dynein driven cargo transport along microtubules; z-score, hits read low; hit rate 0.47% among 220,000; 3617.4 mouse cells, GR-EGFP nuclear translocation imaging; test concentration mostly 20 µM; stimulated with dexamethasone, 1 µM; active compounds read low; AID 1381;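 active means plate z-score of nuclear minus cytoplasmic receptor signal below a set negative limit, without overly bright fluorescence or cell loss, cut at about -3.5 in these data, passing the limit was not always enough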;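 further: z-score of nuclear minus cytoplasmic ring GR-EGFP intensity difference per well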
#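 Buffer or medium – tet-free medium with charcoal-stripped serum · Signal – automated 10x imaging of fixed Hoechst-stained cells · Also added – dexamethasone agonist, 1.0 µM final, for 30 min · Incubation – induction 48 h, compound 1 h, agonist 30 min · Read-out – GR-EGFP nuclear translocation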
# L major viab – reduces viability of Leishmania major promastigotes; inhibition, % at 10 µM; resazurin fluorescence viability; hit rate 9% among 200,000; in the data active means inhibition above about 50%;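 further: promastigotes grown with compound for 44 hours at 28 °C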
# T cruzi inh – blocks replication of Trypanosoma cruzi; T. cruzi beta-gal in NIH3T3, luminescence, 90 h; inhibition, % (no concentration beside the values); hit rate 1.4% among 300,000;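 active means mean inhibition across valid replicates above about 55%, limit read from the data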;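 further: signal also drops with host cell toxicity which is not excluded here; 0% = plate median of DMSO wells and 100% = zero luminescence signal; higher percent means less beta-gal luminescence so fewer parasites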
#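 System: mouse NIH/3T3 fibroblasts infected with β-gal-expressing T. cruzi Tulahuen C4 / Input: NIH/3T3 cells, 5,000 per well / Buffer or medium: Low-serum DMEM with 2% FBS / Probe or stimulus: 5000 reporter trypomastigotes per well / Schedule: ≥90 h infection period, 3 h prior cell attachment / Measured by: GalScreen luminescence, 60 min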
# XBP1 UPR activ – activators of adaptive arm of unfolded protein response (XBP1); CHO-XBP1 luciferase reporter, IRE1-XBP1 UPR activation, luminescence; percent of tunicamycin response, DMSO as zero; activation, % at 20 µM; hit rate 0.33% among 330,000;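 active means versus positive control, 20 µM dose yields 30% or more activation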;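 further: 100% = tunicamycin at 10 µg/mL and 0% = DMSO only wells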
#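 Assay system: IRE1-XBP1 luciferase reporter CHO line. Input: 1000 cells/well. Buffer or medium: F12 with 10% serum. Doses: 20 µM, 1% DMSO. Times: overnight seeding at 37 °C, 6 h compound treatment at 37 °C. Technique: Steady-Glo luciferase glow luminescence, 10 min after reagent addition.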
# Active calls of the source: *; . = no result shown. The full list was thinned out, with hits kept by preference.
SMILES,CHOP UPR activ,CHOP inhibitor,Dynein cargo inh,L major viab,T cruzi inh,XBP1 UPR activ
Cc1ccc2nc(/C=C/c3cccc(F)c3)ccc2c1,1.1,95.5*,-0.434,-1.1,9.0,0.0
Cc1cc(C)nc(NC(=NCCc2c[nH]c3ccccc23)NC(=O)Nc2ccccc2)n1,1.2,66.9,-0.276,72.6*,49.1,-3.1
COc1cccc(-c2cc(C(F)(F)F)nc(NCc3ccco3)n2)c1,0.0,70.7*,-0.468,7.7,9.7,0.2
CC(=O)N(Cc1c(C)nn(-c2ccccc2)c1Cl)c1ccc(Cl)cc1,-0.9,2.1,-0.842,17.4,18.8,-1.6
COc1cccc(C(=O)/C=C/Nc2ccc(S(=O)(=O)Nc3cccc(C(C)=O)c3)cc2)c1,9.8,61.3,0.103,82.1*,4.5,4.5
CC(C)=CC(=O)N1CCC(N2CCC(C(=O)N3CCOCC3)CC2)CC1,0.0,13.9,0.0249,-2.1,9.6,-2.9
CC1=CN2C(=N)/C(=C/c3ccc(Sc4ccc(C)cc4)o3)C(=O)N=C2S1,3.8,16.8,-0.322,-3.4,-20.2,-1.3
O=C(Cn1cnc2cc([N+](=O)[O-])ccc2c1=O)NCCc1ccc(Cl)cc1,-1.0,17.7,-0.663,64.4*,64.1*,-0.3
Cc1nc(N2CCCCC2)c(C#N)c(C)c1[N+](=O)[O-],-0.4,73.6*,-0.0318,-4.7,10.1,6.3
O=C(NC1CCCCC1)C(c1ccncc1)N(C(=O)c1csnn1)c1cccc(F)c1 (stereo unspecified),0.1,.,.,.,0.1,-2.5
O=C1NC2=C(C(=O)OC2)C(c2ccc(OC(F)(F)F)cc2)N1 (stereo unspecified),2.0,14.0,-0.743,.,-2.6,0.2
CC/C(=N\NS(=O)(=O)c1ccc(C)cc1)c1ccco1,0.2,.,.,.,8.3,-5.5
Cc1ccccc1C1C(C#N)=C2N=C(N)c3c(sc4c3CCCCC4)N2C2=C1C(=O)CC(C)(C)C2 (stereo unspecified),3.9,33.0,-0.61,61.9*,57.6*,6.9
c1ccc(OCCCCN2CCCCC2)cc1,1.2,.,.,.,-13.6,-3.1
C=CCn1c(-c2ccc(OC)cc2)nc2ccccc21,4.7,-23.2,0.441,96.3*,.,-2.5
CCOc1ccc(Nc2nnc(SCc3nc4ccccc4c(=O)[nH]3)s2)cc1,1.1,95.9*,2.73,.,-4.3,2.8
Cc1c(CCOC(=O)C23CC4CC(CC(C4)C2)C3)sc[n+]1Cc1ccccc1,-0.2,-3.3,-0.116,98.5*,1.0,-1.7
CC(=O)N1CCOc2ccc(S(=O)(=O)NC(C)c3ccccc3)cc21 (stereo unspecified),-0.2,.,.,.,2.0,-3.1
COc1ccc(Nc2nc(N3CCOCC3)nc(N3CCOCC3)n2)cc1,0.0,.,.,.,22.8,-4.0
c1ccc2oc(-c3[nH]ncc3CN3CCSCC3)cc2c1,-0.2,9.2,-0.433,25.2,6.5,-3.4
CC1CC2C3CCC4=CC(=O)C=CC4(C)[C@@]3(Cl)C(O)CC2(C)C1(O)C(=O)CO (stereo partly specified),2.2,.,.,.,6.9,-3.0
CC(C(=O)c1ccc(-c2ccccc2)cc1)[n+]1cccc(C(N)=O)c1 (stereo unspecified),-0.6,.,.,.,-1.1,-3.7
COc1cccc(C(=O)N2CCN(C3CCN(Cc4ccccc4)CC3)CC2)c1OC,-1.9,5.3,1,.,-6.1,0.9
COc1cccc(CN2CCN(Cc3c(C)nn(C(C)C)c3C)CC2CCO)c1 (stereo unspecified),-2.1,6.1,-0.559,-4.5,71.3*,-1.0
Cc1ccc(NC(=O)c2ccc(Cl)c(S(=O)(=O)N3CCCCC3)c2)nc1,1.6,.,.,.,.,-4.7
SMILES,CHOP UPR activ,CHOP inhibitor,Dynein cargo inh,L major viab,T cruzi inh,XBP1 UPR activ
O=C1CN(C(=O)c2cc([N+](=O)[O-])ccc2Cl)C(c2ccc(F)cc2)c2cc(F)ccc2N1 (stereo unspecified),-0.2,-7.0,-0.0439,79.3*,-4.8,-1.4
Nc1ccc(/C=C/C(=O)c2ccco2)cc1,2.9,-22.6,3.55,51.3*,-10.6,-3.9
O=C(Nc1ccncc1)c1cc(S(=O)(=O)N2CCOCC2)ccc1Cl,2.5,.,.,.,3.1,-2.0
COC(=O)c1cccc(NC(=O)c2ccco2)c1,1.8,16.6,0.0958,44.6,6.7,1.3
C=CCc1ccc(OCc2ccc(C(=O)Nc3ccc(NC(C)=O)cc3)o2)c(OC)c1,0.2,.,.,.,6.5,-2.8
CNC(=S)N(CCN(C)C)Cc1cc2cc3c(cc2[nH]c1=O)OCO3,0.9,.,.,.,4.9,-3.8
CCCCN1C(=O)C(=O)N(CC(=O)Nc2sc(CC)cc2C(=O)OCC)C1=O,-2.7,.,.,.,1.5,-2.5
COc1ccc(-n2cnnc2SCC(=O)NC2CCCc3ccccc32)cc1 (stereo unspecified),-0.8,15.0,0.368,68.5*,-12.4,-3.5
Cc1cccc(NC(=O)CNC(=O)CSc2nc(N)cc(N)n2)c1C,0.7,.,.,.,.,-3.5
CCOC(=O)c1c(-c2cccc([N+](=O)[O-])c2)csc1N,0.4,33.6,-0.646,-5.1,-3.5,5.2
Cc1cc(C(=O)CSc2nc3ccccc3c(=O)n2C)c(C)n1CC1CCCO1 (stereo unspecified),.,74.0*,-1.07,2.1,35.9,.
COC(=O)c1ccc(-n2c(C)cc(-c3csc(NC(=O)c4ccc(S(=O)(=O)N(C)C)cc4)n3)c2C)cc1,-1.6,17.4,-1,56.9*,-3.1,0.6
COCCCNC(=O)C(=O)NCC(c1ccco1)N1CCN(c2ccc(OC)cc2)CC1 (stereo unspecified),6.4,.,.,.,-1.9,-1.2
Cn1cc(CC(=O)N2CCN(c3ccc(Cl)cc3)CC2)c2ccccc21,-2.6,39.8,0.412,64.7*,10.4,-1.2
CC(Oc1cccnc1[N+](=O)[O-])C(=O)Nc1cccc(Cl)c1 (stereo unspecified),1.9,.,.,.,.,-0.7
COC(=O)c1ccc(CNC(=O)COC(=O)Cc2ccsc2)cc1,2.3,18.6,0.609,-3.4,-8.4,4.6
O=C(Nc1ccc(Cl)c(Cl)c1)Nc1nccs1,2.2,79.1*,-0.483,.,9.6,3.0
CC(Sc1nc2ccccc2n1C)C(=O)NC(c1ccccc1)c1ccccc1 (stereo unspecified),2.2,5.6,1.02,99.8*,-1.0,-1.5
